Measured values published in the EternaBench riboswitch data.

Tests used:
MS2 coat protein [1] = test: apparent Kd, MS2 coat protein; higher = weaker binding; RNA-MaP array; tryptophan 2.4 mM where present
Procedure, shortened: (§1)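 Designs on Illumina sequencing-chip clusters, transcribed by stalled E. coli RNA polymerase, were exposed to SNAP-549-labelled MS2 coat protein in doubling steps from 0.7 or 1.5 nM up to 3 µM, without and then with constant ligand. The buffer held 100 mM Tris-HCl pH 7.5, 80 mM KCl, 4 mM MgCl2, BSA, DTT, yeast tRNA and Tween-20. Apparent Kd values are medians of filtered per-cluster binding-curve fits to green signal normalised to red-channel RNA signal and control-cluster median Fmax.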

MS2 coat protein [2] = test: apparent Kd, MS2 coat protein; higher = weaker binding; RNA-MaP array; theophylline 2 mM where present
Procedure, shortened: as §1

[3] = designed as: ON switch for tryptophan, no ligand
[4] = ligand present: tryptophan, designed as: ON switch for tryptophan
[5] = designed as: OFF switch for tryptophan, no ligand
[6] = ligand present: tryptophan, designed as: OFF switch for tryptophan
[7] = designed as: OFF switch for theophylline, no ligand
[8] = ligand present: theophylline, designed as: OFF switch for theophylline
[9] = designed as: ON switch for theophylline, no ligand
[10] = ligand present: theophylline, designed as: ON switch for theophylline

## AAAUAAUAUUAAUUAAUUAUAUUAUUCUGACGAGGACCGGUACGGCCGCCACUCGGCCCAUGGUACAUGAGGAUCACCCAUGUCU
MS2 coat protein [1]; [3]
  apparent Kd: 17.6 nM
MS2 coat protein [1]; [4]
  apparent Kd: 13.6 nM

## AAGACCAGGAGGUGAUCCUAACUGGUCCAACGAGGACCGGUACGGCCGCCACUCGAAUAAACAUGAGGAUCACCCAUGUAAUAAU
MS2 coat protein [1]; [3]
  apparent Kd: 98.1 nM
MS2 coat protein [1]; [4]
  apparent Kd: 225 nM

## AAUAAUAAGGCGGCCGCCACUACACAUGAGGAUCACCCAUGUCUCGCGGGCUUGCGUUGGGAUUGUAGGACCGGGCCAAUAAUAA
MS2 coat protein [1]; [5]
  apparent Kd: 26.7 nM
MS2 coat protein [1]; [6]
  apparent Kd: 20.3 nM

## AAUGUAUGGCACAUGAGGAUCACCCAUGUGCGAGGACCGGUACGGCCGCCACUCGGUCCUGGGAACUUAUUACUAUACAUUAAUG
MS2 coat protein [1]; [5]
  apparent Kd: 11.9 nM
MS2 coat protein [1]; [6]
  apparent Kd: 23.3 nM

## AAUGUAUUCCACAUGAGGAUCACCCAUGUGCGAGGACCGGUACGGCCGCCACUCGGUGUUGGGAUCUGUUCUGAAUACAUUAAUG
MS2 coat protein [1]; [5]
  apparent Kd: 29 nM
MS2 coat protein [1]; [6]
  apparent Kd: 114 nM

## ACACCAUACAUGAGGAUCACCCAUGUUACACGAGGACCGGUACGGCCGCCACUCGAAUUCAGGAAACCUCGGAUAAUAUUGUGAA
MS2 coat protein [1]; [3]
  apparent Kd: 25.9 nM
MS2 coat protein [1]; [4]
  apparent Kd: 33.2 nM

## ACAUGAGCAUCAGCCAUGUGUAUGACAUGACGAGGACCGGUACGGCCGCCACUCGACAUGAGGAUCACCCAUGUUGAGGAUCACA
MS2 coat protein [1]; [5]
  apparent Kd: 10.9 nM
MS2 coat protein [1]; [6]
  apparent Kd: 14.7 nM

## ACAUGAGGAUCACCCAUGUGCAUGAUGAUCCGAGGACCGGUACGGCCGCCACUCGUCAUGAUGAUCUUUCAUGUUUGUCGCGCGC
MS2 coat protein [1]; [3]
  apparent Kd: 329 nM
MS2 coat protein [1]; [4]
  apparent Kd: 429 nM

## AGAGCAUUGACGGCCGCCACUCAUGUCACAUGAGGAUCACCCAUGUGAUGGGUGAUAGCCCGGUCGAGGACCGGGUCAAUGCUCA
MS2 coat protein [1]; [3]
  apparent Kd: 17.2 nM
MS2 coat protein [1]; [4]
  apparent Kd: 18 nM

## AGAUGAGUCACGGCCGCCACUCACUACAGGUUCACCCUUGGUUAACAUGAGGAUCACCCAUGUGGGAGGACCGGGUGAUGAGCAU
MS2 coat protein [1]; [5]
  apparent Kd: 19.9 nM
MS2 coat protein [1]; [6]
  apparent Kd: 25.1 nM

## AGCAACAAGUCGGCCGCCACUCAUUUAACAUGAGGAUCACCCAUGUGAAUAACAUGGUUGUAAUAGAGGACCGGGACAGUUGCAU
MS2 coat protein [1]; [3]
  apparent Kd: 119 nM
MS2 coat protein [1]; [4]
  apparent Kd: 574 nM

## AGCCGGAUUACGGCCGCCACUGUAGACGUGACGAAAGUCGCGUCAACAUGAGGAUCACCCAUGUACAGGACCGGGUGGUCGGGCG
MS2 coat protein [1]; [3]
  apparent Kd: 161 nM
MS2 coat protein [1]; [4]
  apparent Kd: 27.5 nM

## AUAACGAGUGGUGGAUAAUCCUCAUGUAAACGAGGACCGGUACGGCCGCCACUCGAUAACAUGAGGAUCACCCAUGUAAUAAUAA
MS2 coat protein [1]; [5]
  apparent Kd: 13.2 nM
MS2 coat protein [1]; [6]
  apparent Kd: 10.3 nM

## AUACAUGAGGAUCACCCAUGUGAUGGCCGGCGAGGACCGGUACGGCCGCCACUCGUGAUCCGUCCUGAGAGCAAAGCCCUCAGCA
MS2 coat protein [1]; [3]
  apparent Kd: 124 nM
MS2 coat protein [1]; [4]
  apparent Kd: 171 nM

## AUGGACGACGAUCUGGGAAAACCAGAUCGACGAGGACCGGUACGGCCGCCACUCGUGUUUAUUUAACAUGAGGAUCACCCAUGUA
MS2 coat protein [1]; [3]
  apparent Kd: 45.9 nM
MS2 coat protein [1]; [4]
  apparent Kd: 17.6 nM

## AUGUACAUGACGGCCGCCACUACACUGAAAGUGGUCCAGAACAUGAGGAUCACCCAUGUAUCAAGUAGGACCGGGUCAUGUACAU
MS2 coat protein [1]; [5]
  apparent Kd: 361 nM
MS2 coat protein [1]; [6]
  apparent Kd: 380 nM

## AUUAAGGAUAUGUAGACGGCGGAGAAGAGACGAGGACCGGUACGGCCGCCACUCGUGUUAGUUAACAUGAGGAUCACCCAUGUAA
MS2 coat protein [1]; [3]
  apparent Kd: 49.7 nM
MS2 coat protein [1]; [4]
  apparent Kd: 22 nM

## AUUCAUGGAAACAUGACAUAGGGAUCCGGUCGAGGACCGGUACGGCCGCCACUCGUUUGGAGGCACAUGAGGAUCACCCAUGUUA
MS2 coat protein [1]; [3]
  apparent Kd: 82 nM
MS2 coat protein [1]; [4]
  apparent Kd: 67.5 nM

## AUUCAUGGAAACAUGACAUAGGGAUCUAUCCGAGGACCGGUACGGCCGCCACUCGCGUGGAGGCACAUGAGGAUCACCCAUGUUA
MS2 coat protein [1]; [3]
  apparent Kd: 278 nM
MS2 coat protein [1]; [4]
  apparent Kd: 432 nM

## AUUGUGAAGUCGGCCGCCACUGCAUAGUUUAACCUCUUUUAACAUGAGGAUCACCCAUGUAAUGACAGGACCGGGACAAUAGUAA
MS2 coat protein [1]; [3]
  apparent Kd: 51.5 nM
MS2 coat protein [1]; [4]
  apparent Kd: 59.9 nM

## UACAUGAGGAUCACCCAUGUGGCGGAUGAUACCAGUAUGGUGACAUACCCUUGGCAGCAUGCUAUGAGGAUCACCCAUGUGUGCA
MS2 coat protein [2]; [7]
  apparent Kd: 85.3 nM
MS2 coat protein [2]; [8]
  apparent Kd: 166 nM

## UAUAUGGUGAUGGAUACCAGCAGAGAAAACGUUUAUCCUAACAUGAGGAUCACCCAUGUAUGCCCUUGGCAGCUGUUGUUAUAUA
MS2 coat protein [2]; [7]
  apparent Kd: 37.9 nM
MS2 coat protein [2]; [8]
  apparent Kd: 29.7 nM

## UAUUUUGGGCGCGAGCCCGGGAUAAUUGAUACCAGUGAAGAAGAGCGCCCUUGGCAGCGAAUCCUAACAUGAGGAUCACCCAUGU
MS2 coat protein [2]; [9]
  apparent Kd: 47.5 nM
MS2 coat protein [2]; [10]
  apparent Kd: 60 nM

## UCGUCCUCCGCAAGGAGGAGGAGUUGCGAUACCAGCACGGUAACGUGCCCUUGGCAGCGCACAUGAGGAUCACCCAUGUGGUGUU
MS2 coat protein [2]; [7]
  apparent Kd: 214 nM
MS2 coat protein [2]; [8]
  apparent Kd: 489 nM

## UCUUUCUUUGUAGAUACCAGCAUGUUAAGUUUCUUUUGACAUGAGGAUCACCCAUGUACAUGCCCUUGGCAGCUACAUUUUCUUU
MS2 coat protein [2]; [9]
  apparent Kd: 15.2 nM
MS2 coat protein [2]; [10]
  apparent Kd: 16.5 nM

## UGACAUUGCUGCGAUACCAGACAUGAGGAUCACCCAUGUACCAAGAAAACGUACAUAAAUGUCCCUUGGCAGCGCAGCAAUGUCU
MS2 coat protein [2]; [7]
  apparent Kd: 524 nM
MS2 coat protein [2]; [8]
  apparent Kd: 1360 nM

## UGACAUUGCUGCGAUACCAGACAUGAGGAUCACCCAUGUACCAAGGUACGAAAAUAACAUGUCCCUUGGCAGCGCAGCAAUGUCU
MS2 coat protein [2]; [7]
  apparent Kd: 12.6 nM
MS2 coat protein [2]; [8]
  apparent Kd: 254 nM

## UGGUUUGUGAUGGAUACCAGCAGAGAAAACGUUUAUCCUAACAUGAGGAUCACCCAUGUAUGCCCUUGGCAGCUGUUGUGGGCUG
MS2 coat protein [2]; [7]
  apparent Kd: 36 nM
MS2 coat protein [2]; [8]
  apparent Kd: 38.9 nM

## UGUAAAAUAACAGAUACCAGCGUGUUAUAAAACAUGAGGAUCACCCAUGUAGUGAUCAAGCGCCCUUGGCAGCUGGUAUUUUAUG
MS2 coat protein [2]; [9]
  apparent Kd: 160 nM
MS2 coat protein [2]; [10]
  apparent Kd: 129 nM

## UGUAACAUGAGGAUCACCCAUGUGAGUGAUACCAGAUUAGUAUUAGUCCCUUGGCAGCACGUUGGGCGAGUGUAUAGUCUAUGCG
MS2 coat protein [2]; [9]
  apparent Kd: 147 nM
MS2 coat protein [2]; [10]
  apparent Kd: 113 nM

## UGUAACAUGAGGAUCACCCAUGUGCACGAUACCAGCUUAUUGAUAGGCCCUUGGCAGCGUAUGCGGAAGCUGUAUAAUAUAUAUC
MS2 coat protein [2]; [9]
  apparent Kd: 11.3 nM
MS2 coat protein [2]; [10]
  apparent Kd: 12.7 nM

## UGUUUGGUGCGCGAGUGUUGGAUGAUUGAUACCAGUGAAGAAGAGCGCCCUUGGCAGCGAAUCCUAACAUGAGGAUCACCCAUGU
MS2 coat protein [2]; [9]
  apparent Kd: 50.8 nM
MS2 coat protein [2]; [10]
  apparent Kd: 67.6 nM

## UGUUUUAAAAGUGAUACCAGACAAACAUGAGGAUCACCCAUGUAACAUGAGAGAUAAUAAGUCCCUUGGCAGCACAUAAUUAGUA
MS2 coat protein [2]; [9]
  apparent Kd: 31.8 nM
MS2 coat protein [2]; [10]
  apparent Kd: 26.4 nM

## UUAAGAGGCUAUCAAAUUUGAUUUUGUGAUACCAGAAUAAUUUUAUUCCCUUGGCAGCAUGACAUGAGGAUCACCCAUGUGUCUU
MS2 coat protein [2]; [9]
  apparent Kd: 35.4 nM
MS2 coat protein [2]; [10]
  apparent Kd: 30.2 nM

## UUACAUGAGGAUCACCCAUGUCAUAACGAUACCAGAUAGUUAAUGAUCCCUUGGCAGCGUAAUACCUAGACAUUUAAGUCAUAGG
MS2 coat protein [2]; [9]
  apparent Kd: 56.2 nM
MS2 coat protein [2]; [10]
  apparent Kd: 19.6 nM

## UUACGAGGCUAUCCACUUUGAUUUUGUGAUACCAGAAUAAUUUUAUUCCCUUGGCAGCAUGACAUGAGGAUCACCCAUGUGUCUU
MS2 coat protein [2]; [9]
  apparent Kd: 38 nM
MS2 coat protein [2]; [10]
  apparent Kd: 61.7 nM

## UUUGAUAGGACAGAUACCAGCGUGUUGUAGAACAUGAGGAUCACCCAUGUAGUGAUCAAGCGCCCUUGGCAGCUGGUUUGUUAGG
MS2 coat protein [2]; [9]
  apparent Kd: 170 nM
MS2 coat protein [2]; [10]
  apparent Kd: 82.6 nM

## UUUGCACAUGAGGAUCACCCAUGUACAGAUACCAGCCUCAUCUACGGCCCUUGGCAGCUGAGACAAUGGUGACAUGAUGGGCUUU
MS2 coat protein [2]; [7]
  apparent Kd: 12.1 nM
MS2 coat protein [2]; [8]
  apparent Kd: 32.6 nM

## UUUGCACAUGAGGAUCACCCAUGUACAGAUACCAGCCUCAUCUACGGCCCUUGGCAGCUGAGACAAUGGUGACGUGACGGGCUUU
MS2 coat protein [2]; [7]
  apparent Kd: 11.7 nM
MS2 coat protein [2]; [8]
  apparent Kd: 28.2 nM

## UUUUAAAGCAUGGCGUAUCGGAAAACCGAUACCAGUACAGAAAUGUACCCUUGGCAGCGGAAUUUUACAUGAGGAUCACCCAUGU
MS2 coat protein [2]; [7]
  apparent Kd: 13.1 nM
MS2 coat protein [2]; [8]
  apparent Kd: 43.4 nM
